According to ChEMBL document CHEMBL3046667, “Synthesis and herbicidal activity evaluation of novel β-carboline derivatives” (Molecules, 2012):

What was measured:
Echinochloa crus-galli [1] = assay: Herbicidal activity against Echinochloa crus-galli (barnyard grass) assessed as growth inhibition at 10 ug/ml; assay type: functional; settings: read-out: GI
Procedure, shortened: (§1)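 Compounds formulated as 10 g/L emulsified concentrates (DMSO solvent, Tween-80 emulsifier), diluted in water and applied to pot-grown plants in a greenhouse (23 ± 1 °C, 60 ± 5% RH, 8 h/day photoperiod). Distilled water and 2,4-D serve as references. Shoot height, root length and fresh weight are measured per cup. Percent inhibition is taken relative to water; mean of three repeats.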

Echinochloa crus-galli [2] = assay: Herbicidal activity against Echinochloa crus-galli (barnyard grass) assessed as growth inhibition at 100 ug/ml; assay type: functional; settings: read-out: GI; procedure, shortened: as §1
[3] = system: Brassica rapa subsp. oleifera; assay: Herbicidal activity against Brassica rapa subsp. oleifera assessed as growth inhibition at 10 ug/ml; assay type: functional; settings: read-out: GI; procedure, shortened: as §1
[4] = system: Brassica rapa subsp. oleifera; assay: Herbicidal activity against Brassica rapa subsp. oleifera assessed as growth inhibition at 100 ug/ml; assay type: functional; settings: read-out: GI; procedure, shortened: as §1
Echinochloa crus-galli [5] = assay: Herbicidal activity against Echinochloa crus-galli (barnyard grass); assay type: functional, organism-based; procedure, shortened: as §1
[6] = system: Brassica rapa subsp. oleifera; assay: Herbicidal activity against Brassica rapa subsp. oleifera; assay type: functional, organism-based; procedure, shortened: as §1

O=C(N/N=C\c1ccc([N+](=O)[O-])cc1)c1cc2c(cn1)[nH]c1ccccc12
inhibition of growth at 10 µg/mL (Echinochloa crus-galli [1]): 24.6% | inhibition of growth at 100 µg/mL (Echinochloa crus-galli [2]): 43.2% | inhibition of growth at 10 µg/mL [3]: 30.9% | inhibition of growth at 100 µg/mL [4]: 85.4%

O=C(N/N=C\c1ccccc1O)c1cc2c(cn1)[nH]c1ccccc12
inhibition of growth at 10 µg/mL (Echinochloa crus-galli [1]): 18.1% | inhibition of growth at 100 µg/mL (Echinochloa crus-galli [2]): 47.6% | inhibition of growth at 10 µg/mL [3]: 19.4% | inhibition of growth at 100 µg/mL [4]: 50.1%

COc1cc(/C=N\NC(=O)c2cc3c(cn2)[nH]c2ccccc23)ccc1O
inhibition of growth at 10 µg/mL (Echinochloa crus-galli [1]): 13.3% | inhibition of growth at 100 µg/mL (Echinochloa crus-galli [2]): 33% | inhibition of growth at 10 µg/mL [3]: 27.4% | inhibition of growth at 100 µg/mL [4]: 63.2%

O=C(N/N=C\c1ccco1)c1cc2c(cn1)[nH]c1ccccc12
inhibition of growth at 10 µg/mL (Echinochloa crus-galli [1]): 0% | inhibition of growth at 100 µg/mL (Echinochloa crus-galli [2]): 0% | inhibition of growth at 10 µg/mL [3]: 2.59% | inhibition of growth at 100 µg/mL [4]: 17.9%

Cc1n[nH]c(Cl)c1/C=N\NC(=O)c1cc2c(cn1)[nH]c1ccccc12
inhibition of growth at 10 µg/mL (Echinochloa crus-galli [1]): 6.34% | inhibition of growth at 100 µg/mL (Echinochloa crus-galli [2]): 28.1% | inhibition of growth at 10 µg/mL [3]: 32.2% | inhibition of growth at 100 µg/mL [4]: 90.8%

O=C(N/N=C\Nc1ccc(C(F)(F)F)cc1)c1cc2c(cn1)[nH]c1ccccc12
inhibition of growth at 10 µg/mL (Echinochloa crus-galli [1]): 0% | inhibition of growth at 100 µg/mL (Echinochloa crus-galli [2]): 0% | inhibition of growth at 10 µg/mL [3]: 7.52% | inhibition of growth at 100 µg/mL [4]: 23.7%

O=C(NN=C(c1ccccc1)c1ccccc1)c1cc2c(cn1)[nH]c1ccccc12
inhibition of growth at 10 µg/mL (Echinochloa crus-galli [1]): 0% | inhibition of growth at 100 µg/mL (Echinochloa crus-galli [2]): 0% | inhibition of growth at 10 µg/mL [3]: 0% | inhibition of growth at 100 µg/mL [4]: 10.5%

Cc1nc(C(=O)N/N=C\c2ccccc2)cc2c1[nH]c1ccccc12
inhibition of growth at 10 µg/mL (Echinochloa crus-galli [1]): 21.9% | inhibition of growth at 100 µg/mL (Echinochloa crus-galli [2]): 51.5% | inhibition of growth at 10 µg/mL [3]: 37.2% | inhibition of growth at 100 µg/mL [4]: 87%

O=C(N/N=C\c1ccccc1)c1cc2c([nH]c3ccccc32)c(-c2ccccc2)n1
EC50 (Echinochloa crus-galli [5]): 4.83 µM | EC50 [6]: 4.83 µM | inhibition of growth at 10 µg/mL (Echinochloa crus-galli [1]): 30.4% | inhibition of growth at 100 µg/mL (Echinochloa crus-galli [2]): 73.9% | inhibition of growth at 10 µg/mL [3]: 62.1% | inhibition of growth at 100 µg/mL [4]: 100%

O=C(N/N=C\c1ccccc1)c1cc2c([nH]c3ccccc32)c(-c2ccc(C(F)(F)F)cc2)n1
inhibition of growth at 10 µg/mL (Echinochloa crus-galli [1]): 19.4% | inhibition of growth at 100 µg/mL (Echinochloa crus-galli [2]): 31.2% | inhibition of growth at 10 µg/mL [3]: 27.1% | inhibition of growth at 100 µg/mL [4]: 82.3%

O=C(N/N=C\c1ccccc1)c1cc2c([nH]c3ccccc32)c(-c2ccc(Cl)cc2)n1
inhibition of growth at 10 µg/mL (Echinochloa crus-galli [1]): 16.7% | inhibition of growth at 100 µg/mL (Echinochloa crus-galli [2]): 43.7% | inhibition of growth at 10 µg/mL [3]: 67% | inhibition of growth at 100 µg/mL [4]: 91.7%

O=C(N/N=C\c1ccc(C(F)(F)F)cc1)c1cc2c([nH]c3ccccc32)c(-c2ccc(C(F)(F)F)cc2)n1
inhibition of growth at 10 µg/mL (Echinochloa crus-galli [1]): 9.76% | inhibition of growth at 100 µg/mL (Echinochloa crus-galli [2]): 35.7% | inhibition of growth at 10 µg/mL [3]: 35.4% | inhibition of growth at 100 µg/mL [4]: 76.5%

O=C(N/N=C\c1ccc(C(F)(F)F)cc1)c1cc2c([nH]c3ccccc32)c(-c2ccccc2)n1
EC50 (Echinochloa crus-galli [5]): 14.2 µM | EC50 [6]: 14.2 µM | inhibition of growth at 10 µg/mL (Echinochloa crus-galli [1]): 27.9% | inhibition of growth at 100 µg/mL (Echinochloa crus-galli [2]): 60.3% | inhibition of growth at 10 µg/mL [3]: 57.9% | inhibition of growth at 100 µg/mL [4]: 100%

O=C(N/N=C\c1ccc(C(F)(F)F)cc1)c1cc2c([nH]c3ccccc32)c(-c2ccc(Cl)cc2)n1
inhibition of growth at 10 µg/mL (Echinochloa crus-galli [1]): 24.1% | inhibition of growth at 100 µg/mL (Echinochloa crus-galli [2]): 57.9% | inhibition of growth at 10 µg/mL [3]: 66.9% | inhibition of growth at 100 µg/mL [4]: 93.7%

O=C(N/N=C\c1ccccc1)C1Cc2c([nH]c3ccccc23)CN1 (stereo not drawn)
inhibition of growth at 10 µg/mL (Echinochloa crus-galli [1]): 0% | inhibition of growth at 100 µg/mL (Echinochloa crus-galli [2]): 15% | inhibition of growth at 10 µg/mL [3]: 3.75% | inhibition of growth at 100 µg/mL [4]: 25.3%

COc1ccc(/C=N\NC(=O)C2Cc3c([nH]c4ccccc34)CN2)cc1 (stereo not drawn)
inhibition of growth at 10 µg/mL (Echinochloa crus-galli [1]): 0% | inhibition of growth at 100 µg/mL (Echinochloa crus-galli [2]): 8.62% | inhibition of growth at 10 µg/mL [3]: 8.69% | inhibition of growth at 100 µg/mL [4]: 37.1%

COc1cc(/C=N\NC(=O)C2Cc3c([nH]c4ccccc34)CN2)cc(OC)c1OC (stereo not drawn)
inhibition of growth at 10 µg/mL (Echinochloa crus-galli [1]): 2.51% | inhibition of growth at 100 µg/mL (Echinochloa crus-galli [2]): 23.8% | inhibition of growth at 10 µg/mL [3]: 5.28% | inhibition of growth at 100 µg/mL [4]: 33.5%

O=C(N/N=C\Nc1ccc(C(F)(F)F)cc1)C1Cc2c([nH]c3ccccc23)CN1 (stereo not drawn)
inhibition of growth at 10 µg/mL (Echinochloa crus-galli [1]): 0% | inhibition of growth at 100 µg/mL (Echinochloa crus-galli [2]): 0% | inhibition of growth at 10 µg/mL [3]: 0% | inhibition of growth at 100 µg/mL [4]: 16.4%

O=C(N/N=C\c1ccccc1)c1cc2c(cn1)[nH]c1ccccc12
inhibition of growth at 10 µg/mL (Echinochloa crus-galli [1]): 11.8% | inhibition of growth at 100 µg/mL (Echinochloa crus-galli [2]): 35.9% | inhibition of growth at 10 µg/mL [3]: 18.1% | inhibition of growth at 100 µg/mL [4]: 55.6%

COc1ccc(/C=N\NC(=O)c2cc3c(cn2)[nH]c2ccccc23)cc1
inhibition of growth at 10 µg/mL (Echinochloa crus-galli [1]): 17.5% | inhibition of growth at 100 µg/mL (Echinochloa crus-galli [2]): 29.6% | inhibition of growth at 10 µg/mL [3]: 24.7% | inhibition of growth at 100 µg/mL [4]: 71.6%

COc1cc(/C=N\NC(=O)c2cc3c(cn2)[nH]c2ccccc23)cc(OC)c1OC
inhibition of growth at 10 µg/mL (Echinochloa crus-galli [1]): 15.1% | inhibition of growth at 100 µg/mL (Echinochloa crus-galli [2]): 37.1% | inhibition of growth at 10 µg/mL [3]: 16.3% | inhibition of growth at 100 µg/mL [4]: 58.4%

COc1cc(OC)c(/C=N\NC(=O)c2cc3c(cn2)[nH]c2ccccc23)c(OC)c1
inhibition of growth at 10 µg/mL (Echinochloa crus-galli [1]): 0% | inhibition of growth at 100 µg/mL (Echinochloa crus-galli [2]): 12.6% | inhibition of growth at 10 µg/mL [3]: 13.8% | inhibition of growth at 100 µg/mL [4]: 42.7%

O=C(N/N=C\c1ccc(Cl)cc1)c1cc2c(cn1)[nH]c1ccccc12
inhibition of growth at 10 µg/mL (Echinochloa crus-galli [1]): 0% | inhibition of growth at 100 µg/mL (Echinochloa crus-galli [2]): 0% | inhibition of growth at 10 µg/mL [3]: 18% | inhibition of growth at 100 µg/mL [4]: 47.3%

O=C(O)COc1ccc(Cl)cc1Cl [2,4-DICHLOROPHENOXYACETIC ACID]
inhibition of growth at 10 µg/mL (Echinochloa crus-galli [1]): 100% | inhibition of growth at 100 µg/mL (Echinochloa crus-galli [2]): 100% | inhibition of growth at 100 µg/mL [4]: 100%

COc1ccc2c(c1)[nH]c1c(C)nccc12 [HARMINE]
inhibition of growth at 10 µg/mL (Echinochloa crus-galli [1]): 10.8% | inhibition of growth at 100 µg/mL (Echinochloa crus-galli [2]): 32.5% | inhibition of growth at 10 µg/mL [3]: 20.2% | inhibition of growth at 100 µg/mL [4]: 53.7%
